The subject of one assay is Enterobacter cloacae. In words: In vitro minimum inhibitory concentration for Enterobacter cloacae (ATCC-27508) by agar dilution method. The conditions noted are these: Enterobacter cloacae; read-out: MIC. The assay is classed as functional. A digest of the protocol: (§1)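 Two-fold serial dilutions of each compound dispersed in Mueller-Hinton agar; plates spot-inoculated with 2 μL of standard test strain at 10^7 CFU/mL, incubated 37 °C for 20 h; MIC read as lowest concentration inhibiting growth.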
A general note: Agar dilution tests growth on a series of plates holding different concentrations.

A further assay concerns Klebsiella aerogenes. In words: In vitro minimum inhibitory concentration for Enterobacter aerogenes (ATCC-29751) by agar dilution method. The assay is classed as functional. The conditions noted are these: Klebsiella aerogenes; read-out: MIC. An outline of the steps: as §1
The next assay deals with Klebsiella pneumoniae. In words: In vitro minimum inhibitory concentration for Klebsiella pneumoniae (ATCC-10031) by agar dilution method. The assay is classed as functional. Particulars: Klebsiella pneumoniae; read-out: MIC.
The next assay has as its system Proteus vulgaris. The experiment in a line: In vitro minimum inhibitory concentration for Proteus vulgaris (ATCC-6059) by agar dilution method. The assay is classed as functional. Particulars: Proteus vulgaris; read-out: MIC. A digest of the protocol:
as §1

Assay [1] concerns Pseudomonas aeruginosa. The experiment in a line: In vitro minimum inhibitory concentration for Pseudomonas aeruginosa (ATCC-27853) by agar dilution method. The assay is classed as functional. Particulars: Pseudomonas aeruginosa; read-out: MIC. A digest of the protocol:
as §1

Assay [2] deals with Pseudomonas aeruginosa. The experiment in a line: In vitro minimum inhibitory concentration for Pseudomonas aeruginosa (ATCC 10145) by agar dilution method. It is filed as functional. An outline of the steps: as §1
Assay [3] deals with Staphylococcus epidermidis. The experiment in a line: In vitro minimum inhibitory concentration for Staphylococcus epidermidis (ATCC-12228) by agar dilution method. It is filed as functional. Particulars: Staphylococcus epidermidis; read-out: MIC. An outline of the steps:
as §1

A further assay relates to Escherichia coli. In words: In vitro minimum inhibitory concentration for Escherichia coli (ATCC-10536) by agar dilution method. The conditions noted are these: Escherichia coli; read-out: MIC. The assay is classed as functional. A digest of the protocol:
as §1

Another assay relates to Salmonella typhimurium. The experiment in a line: In vitro minimum inhibitory concentration for Salmonella Typhimurium (ATCC-14028) by agar dilution method. The assay is classed as functional, Salmonella enterica subsp. enterica serovar Typhimurium. The conditions noted are these: Salmonella enterica; read-out: MIC. An outline of the steps: as §1
In the next assay the test system is Serratia marcescens. The experiment in a line: In vitro minimum inhibitory concentration for Serratia marcescens (ATCC-27117) by agar dilution method. The assay is classed as functional. The conditions noted are these: Serratia marcescens; read-out: MIC. An outline of the steps: as §1
The subject of a further assay is Staphylococcus aureus. In words: In vitro minimum inhibitory concentration for Staphylococcus aureus (ATCC 6538p) by agar dilution method. The assay is classed as functional. Particulars: Staphylococcus aureus, ATCC 6538p; read-out: MIC. An outline of the steps: as §1
Another assay relates to Citrobacter freundii. The experiment in a line: In vitro minimum inhibitory concentration for Citrobacter freundii (ATCC-8090) by agar dilution method. The assay is classed as functional. The conditions noted are these: Citrobacter freundii; read-out: MIC. A digest of the protocol: as §1

Converted amounts (≈) assume the structure as drawn.

For the compound `CC(C)(O/N=C(\C(=O)NC1C(=O)N2C(C(=O)O)=C(CSc3nc(N)cc(N)n3)CSC12)c1cnc(N)s1)C(=O)O` (stereo unspecified), the MIC (in general, the lowest concentration that inhibits growth of the organism) in the assay with Enterobacter cloacae was determined as 0.25 µg/mL (≈ 0.41 µM); in the assay on Klebsiella aerogenes it was 2 µg/mL (≈ 3.28 µM); with Klebsiella pneumoniae, 0.25 µg/mL (≈ 0.41 µM); with Proteus vulgaris, 0.031 µg/mL (≈ 0.0508 µM); in the assay on Pseudomonas aeruginosa [1], 2 µg/mL (≈ 3.28 µM); in the assay with Pseudomonas aeruginosa [2], 4 µg/mL (≈ 6.56 µM). The MIC in assay [3] came to 8 µg/mL (≈ 13.1 µM); in the assay with Escherichia coli, 0.25 µg/mL (≈ 0.41 µM); in the assay on Salmonella typhimurium, 0.5 µg/mL (≈ 0.82 µM); with Serratia marcescens, 0.5 µg/mL (≈ 0.82 µM); in the assay on Staphylococcus aureus, 32 µg/mL (≈ 52.5 µM); with Citrobacter freundii, 1 µg/mL (≈ 1.64 µM).
Regarding `CC(C)(O/N=C(\C(=O)NC1C(=O)N2C(C(=O)[O-])=C(CSc3nc(N)c4c([n+]3N)CCCC4)CSC12)c1cnc(N)s1)C(=O)O` (stereo unspecified), the MIC in the assay on Enterobacter cloacae turned out to be 0.02 µg/mL (≈ 0.0301 µM); in the assay with Klebsiella aerogenes it was 0.5 µg/mL (≈ 0.753 µM); with Klebsiella pneumoniae, 0.06 µg/mL (≈ 0.0904 µM); with Proteus vulgaris, 0.06 µg/mL (≈ 0.0904 µM); in the assay on Pseudomonas aeruginosa [1], 2 µg/mL (≈ 3.01 µM); in the assay with Pseudomonas aeruginosa [2], 4 µg/mL (≈ 6.03 µM). Besides, the MIC was found to be 2 µg/mL (≈ 3.01 µM) in [3]; 0.06 µg/mL (≈ 0.0904 µM) with Escherichia coli; 0.13 µg/mL (≈ 0.196 µM) with Salmonella typhimurium; 0.25 µg/mL (≈ 0.377 µM) in the assay on Serratia marcescens; 4 µg/mL (≈ 6.03 µM) in the assay with Staphylococcus aureus; 0.06 µg/mL (≈ 0.0904 µM) in the assay with Citrobacter freundii.
As to `CCCC[n+]1c(N)cc(N)nc1SCC1=C(C(=O)[O-])N2C(=O)C(NC(=O)/C(=N\OC(C)(C)C(=O)O)c3cnc(N)s3)C2SC1` (stereo unspecified), the MIC with Enterobacter cloacae came out at 0.03 µg/mL (≈ 0.0451 µM); in the assay on Klebsiella aerogenes, 1 µg/mL (≈ 1.5 µM); in the assay on Klebsiella pneumoniae it was 0.06 µg/mL (≈ 0.0901 µM); with Proteus vulgaris, 0.25 µg/mL (≈ 0.375 µM); in the assay with Pseudomonas aeruginosa [1], 4 µg/mL (≈ 6.01 µM); in the assay with Pseudomonas aeruginosa [2], 4 µg/mL (≈ 6.01 µM). In addition, the minimum inhibitory concentration (MIC) in assay [3] came out at 1 µg/mL (≈ 1.5 µM); with Escherichia coli, 0.13 µg/mL (≈ 0.195 µM); in the assay on Salmonella typhimurium, 0.5 µg/mL (≈ 0.751 µM); in the assay on Serratia marcescens, 0.5 µg/mL (≈ 0.751 µM); in the assay on Staphylococcus aureus, 2 µg/mL (≈ 3 µM); with Citrobacter freundii, 0.13 µg/mL (≈ 0.195 µM).
Turning to `CC(C)(O/N=C(\C(=O)NC1C(=O)N2C(C(=O)O)=C(CSc3ncccn3)CSC12)c1cnc(N)s1)C(=O)O` (stereo unspecified), the minimum inhibitory concentration (MIC) in the assay with Enterobacter cloacae turned out to be 0.5 µg/mL (≈ 0.863 µM); in the assay with Klebsiella aerogenes it was 16 µg/mL (≈ 27.6 µM); in the assay with Klebsiella pneumoniae, 0.5 µg/mL (≈ 0.863 µM); in the assay on Proteus vulgaris it was 0.063 µg/mL (≈ 0.109 µM); with Pseudomonas aeruginosa [1] it was 16 µg/mL (≈ 27.6 µM); against Pseudomonas aeruginosa [2], 32 µg/mL (≈ 55.2 µM). Further, the MIC was determined as 8 µg/mL (≈ 13.8 µM) in [3]; 1 µg/mL (≈ 1.73 µM) in the assay on Escherichia coli; 2 µg/mL (≈ 3.45 µM) with Salmonella typhimurium; 2 µg/mL (≈ 3.45 µM) in the assay with Serratia marcescens; 16 µg/mL (≈ 27.6 µM) in the assay on Staphylococcus aureus; 1 µg/mL (≈ 1.73 µM) in the assay with Citrobacter freundii.
Regarding `CC(C)(O/N=C(\C(=O)NC1C(=O)N2C(C(=O)[O-])=C(CSc3nc(N)c4c([n+]3N)CCC4)CSC12)c1cnc(N)s1)C(=O)O` (stereo unspecified), the MIC amounted to 0.02 µg/mL (≈ 0.0308 µM) in the assay with Enterobacter cloacae; 0.25 µg/mL (≈ 0.385 µM) in the assay with Klebsiella aerogenes; 0.06 µg/mL (≈ 0.0923 µM) in the assay on Klebsiella pneumoniae; 0.06 µg/mL (≈ 0.0923 µM) in the assay on Proteus vulgaris; 2 µg/mL (≈ 3.08 µM) in the assay with Pseudomonas aeruginosa [1]; 2 µg/mL (≈ 3.08 µM) against Pseudomonas aeruginosa [2]. Moreover, the minimal inhibitory concentration (MIC) in assay [3] amounted to 2 µg/mL (≈ 3.08 µM); in the assay with Escherichia coli it was 0.06 µg/mL (≈ 0.0923 µM); in the assay with Salmonella typhimurium, 0.13 µg/mL (≈ 0.2 µM); in the assay with Serratia marcescens, 0.13 µg/mL (≈ 0.2 µM); with Staphylococcus aureus, 4 µg/mL (≈ 6.16 µM); in the assay with Citrobacter freundii, 0.03 µg/mL (≈ 0.0462 µM).
For the compound `C[n+]1ccc(N)nc1SCC1=C(C(=O)[O-])N2C(=O)C(NC(=O)/C(=N\OC(C)(C)C(=O)O)c3cnc(N)s3)C2SC1` (stereo unspecified), the MIC in the assay on Enterobacter cloacae was less than 0.008 µg/mL; with Klebsiella aerogenes, 1 µg/mL (≈ 1.64 µM); in the assay on Klebsiella pneumoniae, 0.03 µg/mL (≈ 0.0493 µM); in the assay with Proteus vulgaris, 0.06 µg/mL (≈ 0.0986 µM); with Pseudomonas aeruginosa [1] it was 1 µg/mL (≈ 1.64 µM); with Pseudomonas aeruginosa [2], 2 µg/mL (≈ 3.29 µM). Further, the MIC in assay [3] came to 2 µg/mL (≈ 3.29 µM); in the assay with Escherichia coli it was 0.03 µg/mL (≈ 0.0493 µM); in the assay with Salmonella typhimurium it was 0.13 µg/mL (≈ 0.214 µM); in the assay on Serratia marcescens, 0.06 µg/mL (≈ 0.0986 µM); with Staphylococcus aureus it was 4 µg/mL (≈ 6.57 µM); in the assay with Citrobacter freundii, 0.03 µg/mL (≈ 0.0493 µM).
Regarding `CC(C)(O/N=C(\C(=O)NC1C(=O)N2C(C(=O)[O-])=C(CSc3nc(N)cc(N)[n+]3-c3ccccc3)CSC12)c1cnc(N)s1)C(=O)O` (stereo unspecified), the MIC amounted to 0.06 µg/mL (≈ 0.0875 µM) in the assay with Enterobacter cloacae; 0.5 µg/mL (≈ 0.729 µM) in the assay with Klebsiella aerogenes; 0.13 µg/mL (≈ 0.19 µM) in the assay on Klebsiella pneumoniae; 0.13 µg/mL (≈ 0.19 µM) with Proteus vulgaris; 2 µg/mL (≈ 2.92 µM) in the assay on Pseudomonas aeruginosa [1]; 4 µg/mL (≈ 5.83 µM) with Pseudomonas aeruginosa [2]. Moreover, the MIC came out at 2 µg/mL (≈ 2.92 µM) in assay [3]; 0.25 µg/mL (≈ 0.365 µM) in the assay with Escherichia coli; 0.5 µg/mL (≈ 0.729 µM) in the assay with Salmonella typhimurium; 0.5 µg/mL (≈ 0.729 µM) in the assay with Serratia marcescens; 4 µg/mL (≈ 5.83 µM) in the assay on Staphylococcus aureus; 0.25 µg/mL (≈ 0.365 µM) in the assay with Citrobacter freundii.
Take `COc1cc(N)nc(SCC2=C(C(=O)[O-])N3C(=O)C(NC(=O)/C(=N\OC(C)(C)C(=O)O)c4cnc(N)s4)C3SC2)[n+]1C` (stereo unspecified): the MIC turned out to be 0.02 µg/mL (≈ 0.0313 µM) in the assay on Enterobacter cloacae; 4 µg/mL (≈ 6.26 µM) in the assay with Klebsiella aerogenes; 0.06 µg/mL (≈ 0.0939 µM) in the assay with Klebsiella pneumoniae; 0.13 µg/mL (≈ 0.204 µM) in the assay on Proteus vulgaris; 2 µg/mL (≈ 3.13 µM) with Pseudomonas aeruginosa [1]; 4 µg/mL (≈ 6.26 µM) in the assay on Pseudomonas aeruginosa [2]. The MIC in [3] stood at 1 µg/mL (≈ 1.57 µM); in the assay on Escherichia coli, 0.06 µg/mL (≈ 0.0939 µM); with Salmonella typhimurium, 0.25 µg/mL (≈ 0.391 µM); in the assay with Serratia marcescens, 0.25 µg/mL (≈ 0.391 µM); in the assay with Staphylococcus aureus it was 4 µg/mL (≈ 6.26 µM); in the assay with Citrobacter freundii, 0.13 µg/mL (≈ 0.204 µM).

The values are drawn from ChEMBL document CHEMBL1127395, “Synthesis and antimicrobial activity of novel 3-[(aminopyrimidiniumyl)thio]methyl cephalosporins” (1994).
